From ChEMBL document CHEMBL1143842, “Efficacy of tachyplesin III, colistin, and imipenem against a multiresistant Pseudomonas aeruginosa strain” (Antimicrob Agents Chemother, 2007) come the findings set out here.

Values after ≈ are worked out from the molar mass of the structure shown. Active and inactive are the calls of the source. The rule behind the calls is not given here.

For test [1], the system named is Pseudomonas aeruginosa. Nature of the test: Reduction of Pseudomonas aeruginosa ATCC 27853 infection induced IL6 levels in BALB/c mouse plasma after 24 hrs by ELISA. In kind it is functional, organism-based. Summed up: (§1)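 Male BALB/c mice were infected i.v. with 2.0 × 10^7 CFU and treated i.v. immediately afterwards. Tail-vein plasma was sampled at 0, 6, 12, 24 and 48 h. IL-6 and TNF-α were measured by ELISA in duplicate, with sensitivity limits of 12 pg/ml and 0.05 ng/ml respectively.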
On the technique in general: In an ELISA, binding on a coated surface is turned into a signal by an enzyme label.

Test [2] has as its system Pseudomonas aeruginosa. Nature of the test: Reduction of Pseudomonas aeruginosa ATCC 27853 infection induced endotoxin levels in BALB/c mouse plasma after 24 hrs by ELISA. It is filed as functional, organism-based.
For test [3], the system named is Pseudomonas aeruginosa. In words: Reduction of Pseudomonas aeruginosa ATCC 27853 infection induced TNFalpha levels in BALB/c mouse plasma after 24 hrs by ELISA. It is filed as functional, organism-based. Summed up: as §1
Test [4] relates to Pseudomonas aeruginosa. In words: Reduction of Pseudomonas aeruginosa clinical isolate infection induced endotoxin levels in BALB/c mouse plasma after 24 hrs by ELISA. It is filed as functional, organism-based.
Test [5] relates to Pseudomonas aeruginosa. In words: Reduction of Pseudomonas aeruginosa clinical isolate infection induced TNFalpha levels in BALB/c mouse plasma after 24 hrs by ELISA. In kind it is functional, organism-based. Summed up: as §1
Test [6] relates to Pseudomonas aeruginosa. In words: Reduction of Pseudomonas aeruginosa clinical isolate infection induced IL6 levels in BALB/c mouse plasma after 24 hrs by ELISA. In kind it is functional, organism-based. The method, boiled down: as §1
In test [7] the test system is Pseudomonas aeruginosa. Nature of the test: Antimicrobial activity against Pseudomonas aeruginosa ATCC 27853 by broth microdilution method. It is filed as functional. The method, boiled down: (§2)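 CLSI broth microdilution in Mueller-Hinton broth with an inoculum of 5 × 10^5 CFU/ml, incubated 18 h at 37°C in air. Plates were shaken throughout when the peptide was tested. The MIC was the lowest concentration inhibiting visible growth. Run in triplicate.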

Test [8] relates to Pseudomonas aeruginosa. Nature of the test: Antimicrobial activity against Pseudomonas aeruginosa clinical isolates by broth microdilution method. It is filed as functional. Summed up: as §2
(In general: Broth dilution looks for growth in wells or tubes with falling amounts of substance.)

Test [9] deals with Pseudomonas aeruginosa. In words: Effect on Pseudomonas aeruginosa ATCC 27853 induced sepsis in BALB/c mouse assessed as mortality at 1 mg/kg, iv for 72 hrs. In kind it is functional. Summed up: (§3)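 Male BALB/c mice, 25–30 g, housed singly, anesthetized with ketamine 30 mg/kg im. Log-phase bacteria (grown in brain heart infusion broth, resuspended in saline) given iv via tail vein, 2.0 × 10^7 CFU. Drug at 1 or 20 mg/kg iv immediately post-challenge; saline controls. 20 mice/group; lethality over 72 h, compared by Fisher's exact test.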

For test [10], the system named is Pseudomonas aeruginosa. Nature of the test: Effect on Pseudomonas aeruginosa clinical isolate induced sepsis in BALB/c mouse assessed as mortality at 1 mg/kg, iv for 72 hrs. It is filed as functional. Summed up:
as §3

Test [11] deals with Pseudomonas aeruginosa. In words: Antibacterial activity against Pseudomonas aeruginosa ATCC 27853 infected in BALB/c mouse blood at 1 mg/kg, iv after 24 hrs. In kind it is functional. The method, boiled down:
(§4)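 Male BALB/c mice (25–30 g) were anesthetized with ketamine 30 mg/kg i.m. They were challenged via the tail vein with 2.0 × 10^7 CFU log-phase bacteria in saline. Drug or saline was given i.v. immediately after challenge, 20 mice per group. Tail-vein blood was taken at 24 h, serially diluted and plated on blood agar for 48 h at 35°C, and CFU were counted. Detection limit was 10 CFU/ml.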

Test [12] has as its system Pseudomonas aeruginosa. In words: Antibacterial activity against Pseudomonas aeruginosa clinical isolates infected in BALB/c mouse blood at 1 mg/kg, iv after 24 hrs. In kind it is functional. Summed up: as §4
Test [13] has as its system Pseudomonas aeruginosa. Nature of the test: Effect on Pseudomonas aeruginosa ATCC 27853 induced sepsis in BALB/c mouse assessed as mortality at 20 mg/kg, iv for 72 hrs. It is filed as functional. The method, boiled down:
as §3

Test [14] relates to Pseudomonas aeruginosa. Nature of the test: Effect on Pseudomonas aeruginosa clinical isolate induced sepsis in BALB/c mouse assessed as mortality at 20 mg/kg, iv for 72 hrs. It is filed as functional. Summed up: as §3
The subject of test [15] is Pseudomonas aeruginosa. Nature of the test: Antibacterial activity against Pseudomonas aeruginosa ATCC 27853 infected in BALB/c mouse blood at 20 mg/kg, iv after 24 hrs. In kind it is functional. Summed up: as §4
For test [16], the system named is Pseudomonas aeruginosa. Nature of the test: Antibacterial activity against Pseudomonas aeruginosa clinical isolates infected in BALB/c mouse blood at 20 mg/kg, iv after 24 hrs. It is filed as functional. The method, boiled down:
as §4

As for `CC[C@H](C)[C@H](NC(=O)CNC(=O)[C@H](CCCNC(=N)N)NC(=O)[C@H](Cc1ccc(O)cc1)NC(=O)[C@H](CS)NC(=O)[C@@H](NC(=O)[C@H](CCCNC(=N)N)NC(=O)[C@H](Cc1ccccc1)NC(=O)[C@H](CS)NC(=O)[C@H](Cc1c[nH]c2ccccc12)NC(=O)[C@@H](N)CCCCN)C(C)C)C(=O)N[C@@H](CS)C(=O)N[C@@H](Cc1ccc(O)cc1)C(=O)N[C@@H](CCCNC(=N)N)C(=O)N[C@@H](CCCCN)C(=O)N[C@@H](CS)C(=O)NC(CCCNC(=N)N)C(N)=O` (single isomer, unassigned) [TACHYPLESIN III], the result in the test with Pseudomonas aeruginosa [1], in the test on Pseudomonas aeruginosa [2], with Pseudomonas aeruginosa [3], in the test on Pseudomonas aeruginosa [4], in the test on Pseudomonas aeruginosa [5] and in the test on Pseudomonas aeruginosa [6] was Active.

One may read the MIC as the lowest concentration found to suppress growth. Take COLISTIN: the minimal inhibitory concentration (MIC) against Pseudomonas aeruginosa [7] was 4 µg/mL; against Pseudomonas aeruginosa [8] it was 8 µg/mL. Further, the Activity in the test with Pseudomonas aeruginosa [9] is 40%; in the test on Pseudomonas aeruginosa [10] it was 30%. Besides, the values for the CFU in the test on Pseudomonas aeruginosa [11] and in the test with Pseudomonas aeruginosa [12] were 6 10^4/ml and 1.4 10^4/ml, respectively. Moreover, the outcome with Pseudomonas aeruginosa [1], in the test with Pseudomonas aeruginosa [2], with Pseudomonas aeruginosa [3], in the test on Pseudomonas aeruginosa [4], with Pseudomonas aeruginosa [5] and in the test on Pseudomonas aeruginosa [6] was Active.

With `C[C@@H](O)[C@H]1C(=O)N2C(C(=O)O)=C(SCCNC=N)C[C@H]12` [IMIPENEM ANHYDROUS], the MIC in the test with Pseudomonas aeruginosa [7] is 0.5 µg/mL (≈ 1.67 µM); against Pseudomonas aeruginosa [8] it was 32 µg/mL (≈ 107 µM). Besides, the results for the Activity with Pseudomonas aeruginosa [13] and in the test on Pseudomonas aeruginosa [14] were 30% and 80%, respectively. Moreover, the values for the CFU in the test with Pseudomonas aeruginosa [15] and in the test with Pseudomonas aeruginosa [16] were 2.8 10^3/ml and 8.7 10^6/ml, respectively.
